Here are results for 2 compounds from ChEMBL document CHEMBL5223087, “First-in-Class Cyclic Temporin L Analogue: Design, Synthesis, and Antimicrobial Assessment” (J Med Chem, 2021).

Each structure is given as a SMILES string. In brackets after ≈: the same amount, converted by molar mass. Activity calls are given as the source filed them. The rule behind the calls is not given here. Bridge positions count the residues as written; N and C are the ends. Square brackets hold non-standard residues; d marks the D form. Peptide text beside a SMILES is read from it. Where only a bound is given, the exact number is not on record here.

For series [1], the system named is Pseudomonas aeruginosa. Briefly: Antimicrobial activity against Pseudomonas aeruginosa ATCC 27853 assessed as reduction in bacterial growth incubated for 16 to 18 hrs by microdilution susceptibility test. It counts as functional. As to conditions: time 16-18 hrs. The method, boiled down:
(§1)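 Broth microdilution in Mueller–Hinton broth. Mid-log bacteria at 1 × 10⁶ CFU/mL final, peptide twofold serial dilutions 100 to 0.78 μM final. Incubated 16–18 h at 37 °C. MIC taken as the lowest concentration giving total (100%) growth inhibition.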
On the technique in general: Broth dilution looks for growth in wells or tubes with falling amounts of substance.

Series [2] in a line: Membrano-lytic effect in bacterial inner membrane mimic DOPE/DOPG/CL (63:23:12) large unilamellar vesicles at 5 to 50 uM by varian cary eclipse fluorescence spectrometry analysis. It counts as cell membranes. To be noted: dose 5-50 µM.
Series [3] has as its system HaCaT. In words: Cytotoxicity against human HaCaT cells assessed as reduction in cell viability at 50 uM measured after 24 hrs by MTT assay. Format: toxicity, cell-based. The gist of the method: (§2)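 HaCaT keratinocytes seeded at 4 × 10⁴/well in DMEM with 4 mM glutamine and 2% FBS, no antibiotics, overnight at 37 °C, 5% CO2. Medium replaced with peptide-containing DMEMg for 2 or 24 h. MTT 0.5 mg/mL in Hank's buffer 4 h, formazan dissolved in acidified isopropanol, A570. Viability as % of untreated cells; mean of three independent experiments ± SEM.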
In general terms: Tetrazolium assays rely on reduction of a dye to a coloured formazan, in cell work by metabolically active cells.

For series [4], the system named is Escherichia coli. Briefly: Antimicrobial activity against Escherichia coli ATCC 25922 assessed as reduction in bacterial growth incubated for 16 to 18 hrs by microdilution susceptibility test. It counts as functional. To be noted: time 16-18 hrs. The gist of the method: as §1
Series [5] concerns HaCaT. Briefly: Cytotoxicity against human HaCaT cells assessed as reduction in cell viability at 50 uM measured after 2 hrs by MTT assay. Format: toxicity, cell-based. The method, boiled down:
as §2

For series [6], the system named is HaCaT. In words: Cytotoxicity against human HaCaT cells assessed as reduction in cell viability at 25 uM measured after 2 hrs by MTT assay. It counts as toxicity, cell-based. The method, boiled down: as §2
The nature of series [7]: Membrano-lytic effect in bacterial inner membrane mimic DOPG/CL (58:42) large unilamellar vesicles at 50 uM by varian cary eclipse fluorescence spectrometry analysis. It counts as cell membranes.
Series [8] is described as follows: Membrano-lytic effect in bacterial inner membrane mimic DOPE/DOPG/CL (63:23:12) large unilamellar vesicles at 10 uM by varian cary eclipse fluorescence spectrometry analysis. Format: cell membranes.
Series [9] is described as follows: Disaggregation property of compound in LPS at 20 uM after 1 hr by Tht fluorescence based assay. It counts as physicochemical. The method, boiled down:
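Peptide 20 μM incubated 1 h with LPS 1 mg/mL and ThT 25 μM. Aggregation read as ThT emission at 482 nm, excitation 450 nm. ThT alone and peptide alone served as controls.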

The nature of series [10]: Induction of membrane leakage in DOPG/CL (58:42) large unilamellar vesicles at 5 to 50 uM incubated for 10 mins. As to conditions: dose 5-50 µM. The gist of the method: (§3)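 Free probe removed by Sephadex G-50 gel filtration. Peptide added at 5–50 μM. ANTS dequenching followed 10 min (excitation 385 nm, emission 512 nm). Leakage normalised to Triton X-100 maximum.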
The nature of series [11]: Membrano-lytic effect in bacterial inner membrane mimic DOPG/CL (58:42) large unilamellar vesicles at 30 uM by varian cary eclipse fluorescence spectrometry analysis. Format: cell membranes.
The nature of series [12]: Induction of DOPG/CL (58:42) large unilamellar vesicles membrane fluidity at 5 uM (reference value: -0.32).
Series [13] is described as follows: Induction of membrane leakage in DOPE/DOPG/CL (63:23:12) large unilamellar vesicles at 5 to 50 uM incubated for 10 mins. As to conditions: dose 5-50 µM. The gist of the method:
as §3

The subject of series [14] is HaCaT. Briefly: Cytotoxicity against human HaCaT cells assessed as reduction in cell viability at 3.125 to 100 uM measured after 2 to 24 hrs by MTT assay. It counts as toxicity, cell-based. As to conditions: dose lower 3.125 µM, time lower 2 hrs, dose upper 100 µM, time upper 24 hrs. The gist of the method: as §2
In series [15] the test system is Staphylococcus aureus. Briefly: Antimicrobial activity against MRSA-resistant Staphylococcus aureus ATCC 43300 assessed as reduction in colony formation at 12.5 uM incubated for 30 min by time kill assay. It counts as functional, organism-based.
A short description of series [16]: Induction of DOPG/CL (58:42) large unilamellar vesicles membrane fluidity at 5 uM (reference value: -0.32). The gist of the method:
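LUVs of DOPG/CL 58/42 prepared by extrusion (0.1 μm), Laurdan 1 μM incorporated, hydrated in PBS pH 7.4; lipid 100 μM final. Peptide added at 5 or 30 μM; spectra recorded after 10 min at 25 °C. Fluidity expressed as GP = (I440 − I490)/(I440 + I490).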

Series [17] has as its system Serum. In words: Proteolytic stability in human serum incubated for 0.25 to 12 hrs by RP-UHPLC analysis. To be noted: time 0.25-12 hrs. Format: ADME, cell-free.
Series [18] deals with Staphylococcus aureus. In words: Antimicrobial activity against MRSA-resistant Staphylococcus aureus ATCC 43300 assessed as reduction in colony formation at 12.5 uM incubated for 24 hrs by time kill assay. Format: functional, organism-based.

Regarding `CC[C@H](C)[C@H](NC(=O)[C@H](CCCNC(=N)N)NC(=O)[C@@H]1CCCCn2cc(nn2)C[C@H](NC(=O)[C@H](Cc2ccccc2)NC(=O)[C@H](Cc2c[nH]c3ccccc23)NC(=O)[C@@H]2CCCN2C(=O)[C@@H](NC(=O)[C@@H](N)Cc2ccccc2)C(C)C)C(=O)N[C@@H](CCCCN)C(=O)N[C@@H](Cc2ccccc2)C(=O)N[C@@H](CC(C)C)C(=O)N1)C(=O)N[C@@H](CC(C)C)C(N)=O`, the MIC in series [1] and in series [4] was above 100 µM each time. In addition, the outcome in [2], in [7] and in [8] was Active. The Activity in series [3] is below 20%; in series [5] it was below 40%; in [6], 60%; in series [9] it was “Active”.

Regarding `CC[C@H](C)[C@H](NC(=O)[C@H](CCCNC(=N)N)NC(=O)[C@@H]1CCC(=O)NCCCC[C@H](NC(=O)[C@H](Cc2ccccc2)NC(=O)[C@H](Cc2c[nH]c3ccccc23)NC(=O)[C@@H]2CCCN2C(=O)[C@@H](NC(=O)[C@@H](N)Cc2ccccc2)C(C)C)C(=O)N[C@@H](CCCCN)C(=O)N[C@@H](Cc2ccccc2)C(=O)N[C@H](CC(C)C)C(=O)N1)C(=O)N[C@@H](CC(C)C)C(N)=O` (H-FVPWFKKF[dL]ERIL-NH2; lactam 6-10), the MIC (in general, the lowest concentration that inhibits growth of the organism) in series [1] amounted to 100 µM (≈ 170 µg/mL). For the same compound, the result in series [2], in [10], in series [11], in series [13], in series [15] and in [8] was Active. Further, the outcome in series [18] was Active. Further, the Activity is -0.23 in series [12], “Toxic” in series [14], -0.23 in series [16] and “Not Active” in series [9]. In addition, the Stability result in series [17] is “Stable”.
